Experimental data of several laboratories.
Compare with care: the assays were run in different laboratories.
MMP2: 72 kDa type IV collagenase (MMP2, Homo sapiens, UniProt P08253)
CNR2: Cannabinoid receptor 2 (CNR2, Homo sapiens, UniProt P34972)
ADRB2: Beta-2 adrenergic receptor (ADRB2, Homo sapiens, UniProt P07550)

CCCC[C@H](NC(=O)C1CN(C)C1)c1ncc(-c2cc3ccccc3nc2OC)[nH]1 — IC50 (Polyamine deacetylase HDAC10 (HDAC10, Homo sapiens, UniProt Q969S8); enzyme activity, inhibitor): 75 nM
Cc1noc(-c2cc3cc(-c4nc(C(=O)NCc5ccccn5)[nH]c4C)ccc3[nH]2)n1 — IC50 (MMP2; enzyme activity, inhibitor): > 20000 nM
CC[C@@H](C(=O)Nc1ccc(C(N)=O)c(F)c1)n1cc(OC)c(-c2cc(Cl)ccc2-n2cc(C(F)(F)F)nn2)cc1=O — IC50 (Coagulation factor X (F10, Homo sapiens, UniProt P00742); enzyme activity, inhibitor): 1700 nM
Cc1c(C(=O)NN2CCCCC2)nc(-c2ccc(Cl)cc2Cl)n1-c1ccc(OS(=O)(=O)CCC(C)C)cc1 — IC50 (CNR2; GTPγS binding, antagonist; cell membranes): 271 nM
Cc1csc(COCC(=O)C23CC4CC(CC(C4)C2)C3)n1 — IC50 (11-beta-hydroxysteroid dehydrogenase 1 (HSD11B1, Homo sapiens, UniProt P28845); enzyme activity in cells, inhibitor): 71 nM
COc1ccc2c3ccnc(C(F)(F)F)c3n(CCCCN)c2c1 — IC50 (Serine/threonine-protein kinase haspin (HASPIN, Homo sapiens, UniProt Q8TF76); enzyme activity, inhibitor, TR-FRET): 100 nM
Cc1c(C(=O)NN2CCCCC2)nc(-c2ccc(Cl)cc2Cl)n1-c1ccc(OS(=O)(=O)CCC(C)(C)C)cc1 — IC50 (CNR2; GTPγS binding, antagonist; cell membranes): 1360 nM
COc1cc(N)c(Cl)cc1C(=O)CCC1CCN(CCNS(C)(=O)=O)CC1 — IC50 (ADRB2; ligand displacement, radioligand; cell membranes): 62600 nM
Cn1nc(C(=O)NCc2ccc(C(=O)O)cc2)cc1-c1ccc2[nH]c(-c3ccncc3)cc2c1 — IC50 (MMP2; enzyme activity, inhibitor): > 22000 nM
COc1ccc2nc(/N=C3/NC(=O)C(=Cc4cc(OC)c(O)c(OC)c4)S3)sc2c1 — IC50 (Aldo-keto reductase family 1 member B1 (Akr1b1, Rattus norvegicus, UniProt P07943); enzyme activity, inhibitor, absorbance; pH 6.2): 10500 nM
COc1cc(O)c(CC=C(C)C)c2c1C(=O)CC(c1ccc(O)cc1)O2 (stereo not shown) — IC50 (Cytochrome P450 1B1 (CYP1B1, Homo sapiens, UniProt Q16678); enzyme activity, inhibitor, fluorescence; 15 min, pH 7.4): 480 nM
C=CC(C)(C)c1cc(/C=C/C(=O)c2ccc(O)cc2)c(OC)cc1O — IC50 (Histone-lysine N-methyltransferase SETD7 (SETD7, Homo sapiens, UniProt Q8WTS6); enzyme activity, inhibitor): > 333000 nM
Cc1ccc(NC(=O)c2ccc(C)c(C(F)(F)F)c2)cc1C#Cc1nn(C2CCC(O)CC2)c2ncnc(N)c12 (stereo not shown) — IC50 (Epithelial discoidin domain-containing receptor 1 (DDR1, Homo sapiens, UniProt Q08345); enzyme activity, inhibitor, radiometric): 15 nM
CN1[C@@H]2CC[C@H]1C[C@@H](OC(=O)c1c[nH]c3ccccc13)C2 — IC50 (ADRB2; ligand displacement, radioligand; cell membranes): 37700 nM
Cc1noc(-c2cc3cc(-c4nc(C(=O)NCc5cccnc5)[nH]c4C)ccc3[nH]2)n1 — IC50 (MMP2; enzyme activity, inhibitor): > 20000 nM
CCC1(c2ccc(C)cc2)C(=O)N(C(=O)OC(C)C)N1C(=O)OC(C)C (stereo not shown) — IC50 (Monoacylglycerol lipase ABHD6 (Abhd6, Mus musculus, UniProt Q8R2Y0); enzyme activity, inhibitor): 3000 nM
COc1cccc2sc(N(CCN3CCCC3)C(=O)c3ccc(Cl)s3)nc12 — IC50 (Short transient receptor potential channel 6 (Trpc6, Mus musculus, UniProt Q61143); calcium signal, fluorescence): 63900 nM
CN1CCN(c2ccc(Nc3ncc4cc(C#N)c(=O)n(C5CCCC5)c4n3)cc2)CC1 — IC50 (Protein kinase C epsilon type (PRKCE, Homo sapiens, UniProt Q02156); enzyme activity, inhibitor): 6310 nM
CC(C)(C)n1nc(-c2ccc3nc(OC4CC4)ccc3c2)c(C(N)=O)c1N — IC50 (Casein kinase I isoform alpha (CSNK1A1, Homo sapiens, UniProt P48729); cell-free assay, inhibitor): > 10000 nM
